Hits are enriched below; roughly 2.9% of the tested compounds scored in any of these assays.
FID counter = displaces DNA intercalator in HCV helicase counter-screen; DNA fluorescent intercalator displacement, fluorescence; inhibition, % at 7.9 µM; 290,000 tested, 0.17% active; AID 1845; in the data active = inhibition above about 37%;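 note: 0% = vehicle and 100% = reference compound; higher means more ethidium bromide displaced from hairpin DNA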
UBC9 SUMO inh = blocks human SUMOylation mediated by UBC9; HTRF SUMOylation assay, SAE1/SAE2 + UBC9, in vitro; 290,000 tested, 0.36% active; inhibition, % at 35 µM; AID 2006; in the data active = inhibition above about 50%, passing the limit was not always enough
Target sequence (P63279 whole entry, looked up): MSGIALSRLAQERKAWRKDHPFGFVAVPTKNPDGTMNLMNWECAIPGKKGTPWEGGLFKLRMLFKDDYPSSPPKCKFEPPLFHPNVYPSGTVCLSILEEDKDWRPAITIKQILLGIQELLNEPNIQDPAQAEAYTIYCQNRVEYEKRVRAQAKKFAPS
VIM-2 inh = inhibitors of Pseudomonas aeruginosa VIM-2 metallo-beta-lactamase. purified VIM-2, nitrocefin hydrolysis, epi-absorbance fluorescence. 290,000 tested, 0.89% active. inhibition, % at 5.6 µM. AID 1527;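 active = inhibition above the mean of all tested compounds plus 3 SD, cutoff set per screening run, cut at about 7.5% in these data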;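 note: red hydrolysis product quenches plate fluorescence so inhibitors raise well fluorescence; 0% = enzyme with DMSO and 100% = DMSO without enzyme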
SUMO Mot1 rescue = SUMOylation pathway inhibition by Mot1-301 growth rescue; S. cerevisiae Mot1-301 growth rescue, ATP luminescence, 38.5C; percent above DMSO median, 100 means doubled; growth rescue, % at 18.8 µM; 320,000 tested, 1% active;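 active = every valid replicate shows activation above 250% relative to neutral control wells; inactive = the rest, any valid replicate at or below 250%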;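 note: OY570 slx delta 5 strain wells were the positive control but not used for scaling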
IMP-1 inh-1 = inhibitors of Pseudomonas aeruginosa IMP-1 metallo-beta-lactamase; purified IMP-1, nitrocefin hydrolysis, epi-absorbance fluorescence; inhibition, % at 5.6 µM; 290,000 tested, 0.45% active; AID 1556;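 active = inhibition above the mean plus 3 SD of all compounds in the same screening run, cut at about 4.5% in these data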;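 note: 0% = IMP-1 with DMSO and 100% = DMSO wells lacking enzyme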
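System: Purified IMP-1 | Read-out basis: Percent enzyme inhibition | Controls: IMP-1 with DMSO as 0%, enzyme-free DMSO as 100% | Replicates: One well per compound | Doses: 5.6 µM nominal single concentration | Detection: Epi-absorbance fluorescence, 480 nm excitation, 530 nm emission | Incubation: 25 °C, 15 min preincubation, 25 min reaction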
NALP1 inh = inhibitors of NALP1 inflammasome in yeast | S. cerevisiae NALP1/ASC/caspase-1 growth, X-gal OD620, 72 h | inhibition, % at 10 µM | AID 2071 | 280,000 tested, 0.61% active; in the data active = inhibition mostly above about 24%, no sharp cut-off; inactive = mostly below about 32%
IMP-1 inh-2 = IMP-1 inhibition, counter-screen for VIM-2 inhibitors; inhibition, % at 5.6 µM; AID 1856; purified IMP-1, nitrocefin hydrolysis, epi-absorbance fluorescence; 1,300 tested, under 10 active; shares compounds with VIM-2 inh; call rule not given here;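 note: 0% = enzyme with vehicle and 100% = vehicle without enzyme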
VIM-2 FRET ctr = VIM-2 FRET inhibition, artifact counter-screen; shares compounds with VIM-2 inh; purified VIM-2, CCF2 FRET substrate hydrolysis; inhibition, % at 5.6 µM; 1,300 tested, 23% active;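 active = inhibition above the mean of all tested compounds plus 3 SD, cut at about 19% in these data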;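 note: 0% = VIM-2 plus DMSO and 100% = no enzyme wells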
TEM-1 inh = selectivity counter-screen for VIM-2 inhibitors: E. coli TEM-1 inhibitors; shares compounds with VIM-2 inh; inhibition, % at 5.6 µM; Purified TEM-1, nitrocefin hydrolysis, epi-absorbance fluorescence; 1,300 tested, 3% active;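 active = inhibition above that campaign's mean inhibition plus 3 SD, cut at about 0.46% in these data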;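 note: 0% = TEM-1 with DMSO and 100% = TEM-1 with 100 µM potassium clavulanate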
Target sequence (P62593 whole entry, looked up): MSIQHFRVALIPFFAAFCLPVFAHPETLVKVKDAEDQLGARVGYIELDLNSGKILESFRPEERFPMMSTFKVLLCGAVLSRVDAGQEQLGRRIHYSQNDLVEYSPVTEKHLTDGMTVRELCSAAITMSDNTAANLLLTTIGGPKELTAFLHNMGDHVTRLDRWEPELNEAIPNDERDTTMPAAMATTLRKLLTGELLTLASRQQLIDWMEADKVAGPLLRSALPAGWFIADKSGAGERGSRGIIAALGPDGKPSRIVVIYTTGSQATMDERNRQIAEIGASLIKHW
VIM-2 inh conf = confirmation of P. aeruginosa VIM-2 metallo-beta-lactamase inhibitors. shares compounds with VIM-2 inh. purified VIM-2, nitrocefin hydrolysis, epi-absorbance. inhibition, % at 5.6 µM. 1,300 tested, 96% active. AID 2187;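 active = inhibition of the VIM-2 beta-lactamase enzyme above about 11% from the earlier first-round screen, limit read from the data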;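 note: 0% = VIM-2 with DMSO and 100% = buffer wells without enzyme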
* marks the source's active call; other numbers are inactive results; / = no result given.

SMILES	FID counter	UBC9 SUMO inh	VIM-2 inh	SUMO Mot1 rescue	IMP-1 inh-1	NALP1 inh	IMP-1 inh-2	VIM-2 FRET ctr	TEM-1 inh	VIM-2 inh conf
O=C(CC(=O)Nc1ccccn1)Nc1ccccn1	4	6	-3	270	-2	13	/	/	/	/
CCCOc1ccccc1C(=O)Nc1ccc(S(=O)(=O)N2CCN(C)CC2)cc1	10	-14	51*	3	-1	6	-2	-1	-7	65*
Cc1onc(-c2ccccc2)c1C(=O)OCC(=O)N1CCC(C)CC1	/	/	/	0	/	/	/	/	/	/
COc1cccc(NC(=O)CN2C(=O)C(=O)N(C3CCCC3)C2=O)c1	/	/	/	-23	/	/	/	/	/	/
Cc1ccc2[nH]c(=O)c3cc(C(=O)NCC4CCCO4)sc3c2c1 (centres undefined)	-1	33	-1	253	-2	2	/	/	/	/
Cn1nc(-c2ccc(OCC(N)=O)cc2)c2ccccc2c1=O	-2	14	13*	5	-4	14	-2	0	-5	30*
CCCNC(=O)CSC1=N/C(=C/c2ccc(F)cc2)C(=O)N1CC	-1	17	2	-2	-1	22	/	/	/	/
COC(=O)c1cc(Nc2cc(C)nc3ncnn23)cc(C(=O)OC)c1	-8	12	15*	-6	-3	19	-5	3	-5	35*
COc1ccc(OC)c(C2/C(=C(/O)c3ccc(C)cc3)C(=O)C(=O)N2Cc2ccco2)c1 (centres undefined)	-27	-1	21*	-8	-2	22	-3	56*	-6	45*
CCN=C1S/C(=C/c2ccc(-c3ccc(Cl)cc3C(=O)O)o2)C(=O)N1CC	-2	28	13*	52	2	5	-3	19*	-7	16*
O=C(NC(=S)NC1CCCCC1)c1ccc(F)cc1	-21	-19	-5	-4	0	16	/	/	/	/
CN(C)S(=O)(=O)c1ccc(C(=O)NC2CCCc3ccccc32)cc1 (centres undefined)	-14	-2	0	-5	-2	8	/	/	/	/
Cc1c(N2C(=O)/C(=C\c3cccc4ccccc34)SC2=S)c(=O)n(-c2ccccc2)n1C	-12	-16	62*	/	-3	39	0	33*	-3	30*
Cc1ccc(C)c(OCC(=O)Nc2ccc(N3CCOCC3)cc2)c1	-11	-1	4	-2	-3	3	/	/	/	/
CCOC(=O)c1c(C)[nH]c(C(=O)N/N=C\c2ccccc2Cl)c1C	-14	-17	-4	59	-7	20	/	/	/	/
Cc1[nH]n(-c2ccccc2)c(=O)c1C(C[N+](=O)[O-])c1ccccc1Cl (centres undefined)	-5	22	-4	225	-1	22	/	/	/	/
Cc1cc(=O)oc2c3c(cc(OCC(=O)NCCCn4ccnc4)c12)OC(C)(C)CC3	8	28	15*	-18	1	10	-2	-7	-1	22*
COc1ccc(-c2csc(N(CCc3ccc(OC)c(OC)c3)C(=O)COc3ccccc3)n2)cc1	0	-15	-1	-16	-2	31	/	/	/	/
Cc1ccc(NS(=O)(=O)c2ccc(NC(=O)c3ccccc3C(=O)O)cc2)cc1C	/	/	/	-14	/	/	/	/	/	/
CC(Oc1cc2oc(=O)c3c(c2cc1Cl)CCCC3)C(=O)NCCN1CCOCC1 (centres undefined)	1	0	13*	0	1	24	-4	-3	-5	15*
CCN1CCN(CCCNC(=O)c2cc3c(=O)oc4ccc(C)cc4c3s2)CC1	22	10	13*	-5	0	11	-4	0	-11	19*
O=C(Nc1ccc(-n2ccnc2P(=O)(O)c2ccccc2)cc1)c1ccccc1Cl	-35	12	15*	12	-3	18	-4	29*	-5	21*
